This is an account of results in ChEMBL document CHEMBL1134622, “Piperazine-based CCR5 antagonists as HIV-1 inhibitors. II. Discovery of 1-[(2,4-dimethyl-3-pyridinyl)carbonyl]-4- methyl-4-[3(S)-methyl-4-[1(S)-[4-(trifluoromethyl)phenyl]ethyl]-1-piperazinyl]- piperidine N1-oxide (Sch-350634), an orally bioavailable, potent CCR5 antagonist” (J Med Chem, 2001).

Series [1] addresses T1, C-C chemokine receptor type 5 (Homo sapiens, UniProt P51681). The experiment in a line: Binding affinity towards C-C chemokine receptor type 5. In outline:
(§1)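 CCR5 Ki in nM. Standard error 10%; assay-to-assay variability 2-3-fold.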

For series [2], the system named is Rattus norvegicus. The experiment in a line: Pharmacokinetic characterization measured on oral blood levels in rat at 10 mg/kg (0-6 hr). Format: ADME, organism-based. More on the design: time < 6 hr, dose 10 mg/kg, route oral. As to conditions: in vivo. In short, it runs like this:
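Rats given compound orally at 10 mg/kg. Plasma concentrations followed over 6 h. Blood levels expressed as AUC (0-6 h) of the concentration-time plot, in ng/mL h.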

The subject of series [3] is U-87 MG. The experiment in a line: Inhibition of the entry of HIV-1 reporter virus (ADA) into U-87 cells. The settings on record: Homo sapiens. The series is classed as functional, cell-based, U-87MG ATCC. In short, it runs like this: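 Single-cycle infectivity assay in U-87 cells with HIV-1 reporter virus (ADA). IC50 is the concentration giving 50% inhibition of viral entry. 95% confidence limit within 1 log; intra-assay variation under 0.5 log.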

For series [4], the system named is U-87 MG. The experiment in a line: Inhibition of the entry of HIV-1 reporter virus (JrF1) into U-87 cells. As to conditions: Homo sapiens. The series is classed as functional, cell-based, U-87MG ATCC. In outline:
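Entry of HIV-1 reporter virus (JrFl) into U-87 cells. IC50 is the concentration inhibiting entry by 50%. 95% confidence limit within 1 log; intra-assay variation under 0.5 log.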

Series [5] has as its system Canis familiaris. The experiment in a line: Area under concentration curve in Beagle dogs after iv administration (0-24 hr). Format: ADME, organism-based, Canis lupus familiaris. Set-up: time < 24 hr, route intravenous. The settings on record: dog, in vivo. In outline: (§2)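 Beagle dogs and cynomolgus monkeys. IV dose 1 mg/kg. Oral dose 3 mg/kg in dog, 10 mg/kg in monkey. Plasma sampled over 0-24 h. […] Bioavailability is dose-corrected from oral vs iv AUC.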

In series [6] the test system is Cynomolgus monkey. The experiment in a line: Area under concentration curve in cynomolgus monkey after iv administration. The series is classed as ADME, organism-based, Macaca fascicularis. As to conditions: in vivo. In outline: as §2
Series [7] deals with Cynomolgus monkey. The experiment in a line: Area under concentration curve in cynomolgus monkey after oral administration. As to conditions: in vivo. Format: ADME, organism-based, Macaca fascicularis. In outline:
as §2

The nature of series [8]: Bioavailability in dog after oral administration. The settings on record: in vivo, read-out: BA. The series is classed as ADME, organism-based, Canis lupus familiaris. In outline:
as §2

Series [9] is described as follows: Bioavailability in monkey after oral administration. As to conditions: simiiformes, in vivo, read-out: BA. The series is classed as ADME, organism-based. In outline: as §2
Series [10] is described as follows: Maximum plasma concentration after oral administration in dog. The series is classed as ADME, organism-based, Canis lupus familiaris. More on the design: route oral. In short, it runs like this: as §2
A short description of series [11]: Maximum plasma concentration after oral administration in monkey. The series is classed as ADME, organism-based. Set-up: route oral. As to conditions: simiiformes. In short, it runs like this:
as §2

The nature of series [12]: Time required for the maximum plasma concentration in rat blood levels at 10 mg/kg. Format: ADME, organism-based. Set-up: dose 10 mg/kg.
Series [13] concerns the target T1, C-C chemokine receptor type 5. The experiment in a line: Binding affinity at C-C chemokine receptor type 5. In short, it runs like this:
as §1

The target in series [14] is T2, Muscarinic acetylcholine receptor M2 (Homo sapiens, UniProt P08172).
T2 sequence (P08172 whole entry): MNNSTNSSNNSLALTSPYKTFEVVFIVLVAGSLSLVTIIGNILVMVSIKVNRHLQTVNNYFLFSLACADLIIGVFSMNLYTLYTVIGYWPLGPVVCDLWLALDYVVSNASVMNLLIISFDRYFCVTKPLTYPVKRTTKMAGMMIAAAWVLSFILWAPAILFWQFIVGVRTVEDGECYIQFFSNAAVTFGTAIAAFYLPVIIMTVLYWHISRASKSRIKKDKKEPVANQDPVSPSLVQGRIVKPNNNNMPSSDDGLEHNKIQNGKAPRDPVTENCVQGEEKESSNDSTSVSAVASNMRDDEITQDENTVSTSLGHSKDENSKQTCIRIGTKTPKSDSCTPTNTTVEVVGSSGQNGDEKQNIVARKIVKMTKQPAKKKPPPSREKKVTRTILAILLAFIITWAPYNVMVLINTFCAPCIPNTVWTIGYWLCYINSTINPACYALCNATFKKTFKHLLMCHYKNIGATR
The experiment in a line: Binding affinity against muscarinic acetylcholine receptor M2.

Series [15] is described as follows: Plasma concentration after 0 hours of intravenous administration in dog. Format: ADME, organism-based, Canis lupus familiaris. As to conditions: read-out: Co. In short, it runs like this:
as §2

Series [16] in a line: Plasma concentration after 0 hours of intravenous administration in cunomolgus monkey. Format: ADME, organism-based, Macaca fascicularis. The settings on record: cynomolgus monkey. In outline:
as §2

The test system of series [17] is Canis familiaris. The experiment in a line: Area under concentration curve in Beagle dogs after oral administration (0-24 hr). More on the design: time < 24 hr, route oral. As to conditions: dog, in vivo. The series is classed as ADME, organism-based, Canis lupus familiaris. In outline: as §2
Series [18] is described as follows: Plasma concentration after 6 hours of oral administration in rat. Format: ADME, organism-based. As to conditions: read-out: C6h.
A short description of series [19]: Half life determined after iv administration to dog. Format: ADME, organism-based, Canis lupus familiaris. The settings on record: in vivo. In short, it runs like this: as §2
Series [20] in a line: Time required for the maximum plasma concentration in rat. The series is classed as ADME, organism-based.
Series [21] can be described thus: Half life determined after iv administration to monkey. As to conditions: simiiformes, in vivo. The series is classed as ADME, organism-based. In outline: as §2
In series [22] the target is T1, C-C chemokine receptor type 5. The experiment in a line: Inhibitory activity against C-C chemokine receptor type 5. In short, it runs like this: as §1

T1 sequence (P51681 whole entry): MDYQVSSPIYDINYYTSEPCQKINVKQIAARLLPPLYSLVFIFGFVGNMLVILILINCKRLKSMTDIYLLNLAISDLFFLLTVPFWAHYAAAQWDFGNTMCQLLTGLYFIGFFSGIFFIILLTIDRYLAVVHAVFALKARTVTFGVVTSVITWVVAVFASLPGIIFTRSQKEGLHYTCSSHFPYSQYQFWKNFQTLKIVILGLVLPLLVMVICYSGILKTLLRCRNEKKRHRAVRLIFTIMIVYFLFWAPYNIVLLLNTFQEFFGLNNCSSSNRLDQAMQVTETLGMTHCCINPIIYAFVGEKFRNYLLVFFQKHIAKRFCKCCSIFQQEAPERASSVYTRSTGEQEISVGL

Turning to `Cc1cccc(C)c1C(=O)N1CCC(N2CCN(Cc3ccc(I)cc3)CC2)CC1`, the Ki (usually the dissociation constant of the complex between target and ligand, obtained from inhibition or displacement) in [1] turned out to be 440 nM.
Consider `Cc1cccc(O)c1C(=O)N1CCC(C)(N2CCN([C@@H](C)c3ccc(C(F)(F)F)cc3)[C@@H](C)C2)CC1`, for which, in [2], the AUC (commonly concentration integrated over time) turned out to be 2540 ng·h/mL. The affinity in series [1], expressed as Ki, was 5 nM. Besides, the IC50 (usually the point on the concentration scale where inhibition reaches its midpoint) in series [3] came out at 3.2 nM.
As for `Cc1cccc(O)c1C(=O)N1CCC(C)(N2CCN([C@@H](C)c3ccc(S(C)(=O)=O)cc3)[C@@H](C)C2)CC1`, the AUC in [2] is 384 ng·h/mL. In series [1], this compound displayed an inhibition constant (Ki) of 15 nM. Moreover, it took 4 nM to reach half-maximal inhibition in [3] (IC50).
`Cc1cccc(C)c1C(=O)N1CCC(N2CCN([C@@H](C)c3ccc(I)cc3)[C@@H](C)C2)CC1` gave an inhibition constant (Ki) in series [1] of 20 nM. This compound had an IC50 in series [4] of 7 nM.
`C[C@H]1CN(C2(C)CCN(C(=O)c3c(N)cccc3Cl)CC2)CCN1[C@@H](C)c1ccc(S(C)(=O)=O)cc1`: the area under the curve (AUC) in series [2] is 447 ng·h/mL. In series [1], this compound came in with a Ki of 5 nM. Moreover, in series [3], the 50% inhibitory concentration (IC50) was 0.8 nM.
Regarding `Cc1cccc(C)c1C(=O)N1CCC(C)(N2CCN([C@@H](C)c3ccc(S(C)(=O)=O)cc3)[C@@H](C)C2)CC1`, in [1], the affinity corresponds to a Ki of 3 nM. For the same compound, the IC50 in series [3] turned out to be 0.5 nM.
The compound `C[C@H]1CN(C2(C)CCN(C(=O)c3c(N)cccc3Cl)CC2)CCN1[C@@H](C)c1ccc(I)cc1` had an AUC in series [2] of 1980 ng·h/mL. Also, affinity in series [1] was put at a Ki of 12 nM. For the same compound, in [3], inhibition was half-maximal at 2 nM (IC50).
For the compound `Cc1ccnc(C)c1C(=O)N1CCC(C)(N2CCN([C@@H](C)c3ccc(C(F)(F)F)cc3)[C@@H](C)C2)CC1`, the AUC in series [5] was determined as 1610 ng·h/mL; in series [6], 996 ng·h/mL; in series [7], 2740 ng·h/mL; in series [2], 3900 ng·h/mL; in [17], 1580 ng·h/mL. For the same compound, the bioavailability turned out to be 33% in series [8] and 27.5% in series [9]. The values for the Cmax in series [10] and in [11] were 226 ng/mL and 281 ng/mL, respectively. The Tmax (in general, the time from dosing to the highest level) in series [12] came to 1.5 h. The inhibition constant Ki turned out to be 2.3 nM in series [13] and 2500 nM in series [14]. This compound also registered an IC50 in series [3] of 0.5 nM. In addition, the concentration at 0 h in series [15] was found to be 346 ng/mL. Besides, the C0 at 0 h in [16] was determined as 390 ng/mL.
`Cc1cccc(C)c1C(=O)N1CCC(C)(N2CCN(Cc3ccc(I)cc3)CC2)CC1` displayed an inhibitory constant (Ki) in series [1] of 62 nM.
`Cc1cccc(C)c1C(=O)N1CCC(C)(N2CCN([C@@H](C)c3ccc(C(F)(F)F)cc3)[C@@H](C)C2)CC1` had an AUC in series [2] of 922 ng·h/mL. In series [1], the Ki was found to be 1 nM. Moreover, the half-maximal inhibitory concentration (IC50) in series [3] was 0.4 nM.
On to `Cc1cccc(C)c1C(=O)N1CCC(C)(N2CCN([C@@H](C)c3ccc(I)cc3)[C@@H](C)C2)CC1`, for which the AUC in series [2] was determined as 822 ng·h/mL. In addition, the affinity in [1], expressed as Ki, was 5 nM. This compound also yielded a concentration for half-maximal inhibition (IC50) in series [3] of 1 nM.
In series [1], `Cc1cccc(C)c1C(=O)N1CCC(N2CCN(Cc3ccc(I)cc3)[C@@H](C)C2)CC1` returned an inhibitory constant (Ki) of 30 nM.
Consider `Cc1cc[n+]([O-])c(C)c1C(=O)N1CCC(C)(N2CCN([C@@H](C)c3ccc(C(F)(F)F)cc3)[C@@H](C)C2)CC1`, for which the AUC in [5] came out at 3240 ng·h/mL; in series [6], 2610 ng·h/mL; in [7], 15400 ng·h/mL; in series [2], 9240 ng·h/mL; in series [17] it was 6290 ng·h/mL. The concentration at 6 h in [18] was 1300 ng/mL. For the same compound, the bioavailability was 65% in [8] and 59% in series [9]. In addition, the half-life (as a rule, the time in which the quantity being followed falls by half) in series [19] is 6 h; in series [21] it was 4 h. Moreover, the peak concentration (Cmax) (as a rule, the maximum level reached in the sampled fluid or tissue) was determined as 690 ng/mL in series [10] and 1420 ng/mL in [11]. Besides, in series [20], the time to peak (Tmax) is 2.5 h. In addition, the Ki turned out to be 7 nM in [13] and 250 nM in series [14]. This compound registered an IC50 in series [3] of 1 nM.
For `Cc1cccc(C)c1C(=O)N1CCC(N2CCN([C@@H](C)c3ccc(Br)cc3)[C@@H](C)C2)CC1`, in series [1], the inhibition constant Ki is 23 nM. The compound also had an IC50 in series [22] of 6 nM.
Consider `C[C@H]1CN(C2(C)CCN(C(=O)c3c(N)cccc3Cl)CC2)CCN1[C@@H](C)c1ccc(C(F)(F)F)cc1`, for which, in series [2], the area under the curve (AUC) was 1870 ng·h/mL. The compound further returned an inhibition constant (Ki) in [1] of 5 nM. In series [3], the half-inhibitory concentration (IC50) turned out to be 1.2 nM.
Turning to `Cc1cccc(C)c1C(=O)N1CCC(C)(N2CCN(Cc3ccc(I)cc3)[C@@H](C)C2)CC1`, in [1], the inhibition constant Ki came to 8 nM. Also, in series [4], it took 2.7 nM to reach half-maximal inhibition (IC50).
The compound `Cc1cccc(C)c1C(=O)N1CCC(N2CCN([C@@H](C)c3ccccc3)[C@@H](C)C2)CC1` had a Ki in series [1] of 275 nM.
Turning to `Cc1cccc(O)c1C(=O)N1CCC(C)(N2CCN([C@@H](C)c3ccc(I)cc3)[C@@H](C)C2)CC1`, in series [2], the area under the curve (AUC) is 2810 ng·h/mL. For the same compound, the Ki in series [1] was found to be 7 nM. In [3], this compound came in with a half-maximal inhibitory concentration (IC50) of 1 nM.
